Series [1] addresses T1, Broad substrate specificity ATP-binding cassette transporter ABCG2 (Homo sapiens, UniProt Q9UNQ0).
T1 sequence (Q9UNQ0 whole entry): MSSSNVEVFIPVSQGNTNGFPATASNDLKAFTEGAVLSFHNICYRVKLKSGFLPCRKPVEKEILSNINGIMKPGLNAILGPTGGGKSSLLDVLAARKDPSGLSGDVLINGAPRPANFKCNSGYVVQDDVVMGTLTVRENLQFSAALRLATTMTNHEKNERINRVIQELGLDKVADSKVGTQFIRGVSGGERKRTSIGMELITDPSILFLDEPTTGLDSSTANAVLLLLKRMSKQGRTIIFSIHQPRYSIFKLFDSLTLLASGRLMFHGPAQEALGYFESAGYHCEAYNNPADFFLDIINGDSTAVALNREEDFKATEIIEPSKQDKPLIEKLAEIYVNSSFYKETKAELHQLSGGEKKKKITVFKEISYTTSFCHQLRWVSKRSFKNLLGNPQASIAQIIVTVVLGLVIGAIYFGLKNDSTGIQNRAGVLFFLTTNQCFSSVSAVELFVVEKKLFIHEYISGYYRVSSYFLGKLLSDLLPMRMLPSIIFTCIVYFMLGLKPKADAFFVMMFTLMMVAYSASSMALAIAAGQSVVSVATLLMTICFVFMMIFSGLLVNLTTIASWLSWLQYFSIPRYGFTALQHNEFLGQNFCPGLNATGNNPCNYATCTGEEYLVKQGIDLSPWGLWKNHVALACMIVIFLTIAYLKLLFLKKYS
The series can be described thus: Inhibition of c-terminal GFP-tagged human ABCG2 expressed in MDCK2 cells preincubated for 30 mins before Hoechst 33342 addition by Hoechst 33342 accumulation assay. The format is cell-based. The gist of the method: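 MDCK II cells transfected with human ABCG2 fused C-terminally to GFP, washed in Krebs-HEPES buffer pH 7.0; ~30,000 cells/well, compound 30 min at 37 °C. 6 µM Hoechst 33342 solution added, fluorescence (ex 355/em 460 nm) every 60 s to 120 min. Final methanol ≤5%, DMSO ≤0.1%.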

Series [2] can be described thus: Intrinsic cytotoxicity against MDCK2 cells over-expressing human ABCG2 incubated for 72 hrs by MTT assay. The format is ADME, cell-based, Canis lupus familiaris, MDCK-II. Conditions: dog. The method, boiled down:
(§1)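 MDCK II cells incubated 72 h with compound dilutions, then MTT added; viability from formazan formation. […] Methanol (≤1.8%) and DMSO (≤1%) vehicle tested alone.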
(In general: Tetrazolium assays rely on reduction of a dye to a coloured formazan, in cell work by metabolically active cells.)

Series [3] is described as follows: Intrinsic cytotoxicity against parental MDCK2 cells incubated for 72 hrs by MTT assay. The format is cell-based, Canis lupus familiaris, MDCK-II. Conditions: dog. The method, boiled down:
as §1

For series [4], the system named is ABCG2. Kind of series: Therapeutic index, ratio of GI50 for intrinsic cytotoxicity against MDCK2 cells over-expressing human ABCG2 top IC50 for inhibition of c-terminal GFP-tagged human ABCG2 expressed in MDCK2 cells. Format: toxicity, cell-based. Conditions: dog, read-out: RatioGI50. The method, boiled down:
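Ratio of MTT GI50 (72 h, MDCK II) to IC50 from the Hoechst 33342 accumulation assay.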

For a further series, the target named is ABCC1 (Homo sapiens, UniProt P33527). The series can be described thus: Inhibition of ABCC1 in human H69AR cells at 10 uM preincubated for 30 mins before calcein AM addition by calcein AM assay relative to CsA. Format: cell-based. Conditions: probe calcein AM. The gist of the method: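 H69AR cells (ABCC1-overexpressing) washed in Krebs-HEPES buffer pH 7.0; ~30,000 cells/well preincubated with compound 30 min at 37 °C, 5% CO2. Then 1.25 µM calcein AM solution added, fluorescence at ex 485/em 520 nm every 60 s for 60 min at 37 °C. Screened at 10 µM; activity expressed relative to cyclosporine A.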
Chain of ABCC1 (P33527 whole entry): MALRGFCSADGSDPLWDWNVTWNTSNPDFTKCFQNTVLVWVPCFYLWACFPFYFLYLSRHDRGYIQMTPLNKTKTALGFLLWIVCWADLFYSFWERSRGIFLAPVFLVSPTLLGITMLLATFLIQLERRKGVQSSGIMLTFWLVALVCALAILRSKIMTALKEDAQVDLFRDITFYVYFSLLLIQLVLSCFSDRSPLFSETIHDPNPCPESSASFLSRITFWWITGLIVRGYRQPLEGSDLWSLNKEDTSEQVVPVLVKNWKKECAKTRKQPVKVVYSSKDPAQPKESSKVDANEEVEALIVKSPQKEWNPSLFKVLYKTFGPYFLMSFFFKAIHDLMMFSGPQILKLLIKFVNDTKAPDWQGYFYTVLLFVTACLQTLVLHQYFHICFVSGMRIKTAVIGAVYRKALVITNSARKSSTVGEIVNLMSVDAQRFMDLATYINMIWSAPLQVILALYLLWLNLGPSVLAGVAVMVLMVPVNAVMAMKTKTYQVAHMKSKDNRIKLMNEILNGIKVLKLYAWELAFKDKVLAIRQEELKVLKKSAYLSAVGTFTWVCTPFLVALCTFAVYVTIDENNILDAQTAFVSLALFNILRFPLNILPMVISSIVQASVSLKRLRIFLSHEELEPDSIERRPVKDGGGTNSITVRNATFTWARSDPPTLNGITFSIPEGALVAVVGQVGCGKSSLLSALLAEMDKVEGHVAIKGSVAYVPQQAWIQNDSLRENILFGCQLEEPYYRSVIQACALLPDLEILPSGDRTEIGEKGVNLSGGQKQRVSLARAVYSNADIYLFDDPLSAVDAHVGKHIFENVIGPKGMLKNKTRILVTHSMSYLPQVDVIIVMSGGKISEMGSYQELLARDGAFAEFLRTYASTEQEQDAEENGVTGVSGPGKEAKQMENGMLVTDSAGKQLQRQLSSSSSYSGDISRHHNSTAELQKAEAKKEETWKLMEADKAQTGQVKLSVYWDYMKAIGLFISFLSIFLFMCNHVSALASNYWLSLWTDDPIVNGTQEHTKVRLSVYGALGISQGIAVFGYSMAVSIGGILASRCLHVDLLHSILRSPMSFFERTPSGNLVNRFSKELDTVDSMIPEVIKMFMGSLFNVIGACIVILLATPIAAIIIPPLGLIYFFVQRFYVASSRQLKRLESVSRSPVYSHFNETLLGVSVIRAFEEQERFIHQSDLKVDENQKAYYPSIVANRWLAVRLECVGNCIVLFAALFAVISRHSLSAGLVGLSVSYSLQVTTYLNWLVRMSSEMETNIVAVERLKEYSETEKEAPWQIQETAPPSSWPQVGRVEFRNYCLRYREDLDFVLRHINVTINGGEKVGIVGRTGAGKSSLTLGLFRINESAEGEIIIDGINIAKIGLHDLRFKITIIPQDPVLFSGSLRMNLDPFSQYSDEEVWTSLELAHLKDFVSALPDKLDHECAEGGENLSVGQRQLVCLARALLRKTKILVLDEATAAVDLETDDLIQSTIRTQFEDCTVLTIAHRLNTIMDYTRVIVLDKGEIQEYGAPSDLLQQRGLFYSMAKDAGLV

The target of series [5] is T1, Broad substrate specificity ATP-binding cassette transporter ABCG2. Kind of series: Inhibition of c-terminal GFP-tagged human ABCG2 expressed in MDCK2 cells preincubated for 30 mins before Pheophorbide A addition by Pheophorbide A assay. The format is cell-based.
A further series has as its target ABCB1 (Homo sapiens, UniProt P08183). Kind of series: Inhibition of ABCB1 in human A2780adr cells at 10 uM preincubated for 30 mins before calcein AM addition by calcein AM assay relative to CsA. Format: cell-based. Conditions: probe calcein AM. The gist of the method: (§2)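 A2780adr cells (ABCB1-overexpressing, doxorubicin-selected one passage every 10 passages) washed three times in Krebs-HEPES buffer pH 7.0; ~30,000 cells/well with compound dilutions, 30 min at 37 °C, 5% CO2. Calcein AM added (1.25 µM solution), fluorescence (ex 485/em 520 nm) read every 60 s for 60 min at 37 °C. Single-point screen at 10 µM relative to cyclosporine A; IC50 from full curves.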

For series [6], the target named is ATP-dependent translocase ABCB1 (Homo sapiens, UniProt P08183). Kind of series: Inhibition of ABCB1 in human A2780adr cells preincubated for 30 mins before calcein AM addition by calcein AM assay. Format: cell-based. The gist of the method: as §2
Chain of ATP-dependent translocase ABCB1 (P08183 whole entry): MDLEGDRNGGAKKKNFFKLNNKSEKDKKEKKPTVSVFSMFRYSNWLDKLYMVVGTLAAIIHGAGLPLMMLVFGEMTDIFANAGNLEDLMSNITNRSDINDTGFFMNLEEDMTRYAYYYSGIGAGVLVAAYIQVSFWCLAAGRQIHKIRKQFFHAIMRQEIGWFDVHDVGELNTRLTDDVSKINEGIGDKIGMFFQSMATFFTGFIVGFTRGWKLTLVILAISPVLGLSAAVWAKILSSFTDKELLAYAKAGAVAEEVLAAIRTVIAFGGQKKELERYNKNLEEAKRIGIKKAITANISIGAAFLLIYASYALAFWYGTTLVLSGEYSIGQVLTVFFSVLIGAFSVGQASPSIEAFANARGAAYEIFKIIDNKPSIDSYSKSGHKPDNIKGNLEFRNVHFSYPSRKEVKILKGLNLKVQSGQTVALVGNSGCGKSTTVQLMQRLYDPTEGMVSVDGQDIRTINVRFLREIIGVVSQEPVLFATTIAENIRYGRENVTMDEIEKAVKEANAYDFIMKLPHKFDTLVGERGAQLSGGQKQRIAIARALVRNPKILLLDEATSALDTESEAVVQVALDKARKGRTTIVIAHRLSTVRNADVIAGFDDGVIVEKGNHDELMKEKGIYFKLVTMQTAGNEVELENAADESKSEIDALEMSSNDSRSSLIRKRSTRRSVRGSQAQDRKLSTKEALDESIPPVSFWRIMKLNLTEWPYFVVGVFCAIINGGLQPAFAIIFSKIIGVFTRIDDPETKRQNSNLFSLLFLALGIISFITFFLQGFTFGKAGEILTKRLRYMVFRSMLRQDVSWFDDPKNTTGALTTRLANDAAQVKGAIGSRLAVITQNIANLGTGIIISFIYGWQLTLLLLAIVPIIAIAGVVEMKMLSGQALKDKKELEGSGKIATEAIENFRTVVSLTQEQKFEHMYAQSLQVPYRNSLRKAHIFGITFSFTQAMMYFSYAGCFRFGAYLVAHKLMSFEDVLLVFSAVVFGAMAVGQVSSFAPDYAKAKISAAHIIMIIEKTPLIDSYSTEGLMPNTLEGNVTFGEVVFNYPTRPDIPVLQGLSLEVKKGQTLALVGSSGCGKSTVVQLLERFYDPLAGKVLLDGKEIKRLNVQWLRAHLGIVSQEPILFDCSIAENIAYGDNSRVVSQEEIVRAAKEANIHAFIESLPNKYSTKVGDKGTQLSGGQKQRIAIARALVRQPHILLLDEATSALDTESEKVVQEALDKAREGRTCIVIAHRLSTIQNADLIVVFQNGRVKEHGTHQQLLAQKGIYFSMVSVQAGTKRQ
In series [7] the test system is ABCG2. The series can be described thus: Therapeutic index, ratio of GI50 for intrinsic cytotoxicity against MDCK2 cells over-expressing human ABCG2 top IC50 for inhibition of c-terminal GFP-tagged human ABCG2 expressed in MDCK2 cells relative to Ko143. Format: toxicity, cell-based. Conditions: dog, read-out: TI.

Chain of ABCB1 (P08183 whole entry): as above

`Clc1ccc(Nc2nc(-c3ccccc3)nc3ccccc23)cc1` came in with an IC50 in series [1] of 830 nM. Moreover, the GI50 at 72 h in [2] amounted to 6750 nM; in [3] it was 14800 nM. For the same compound, in the series on ABCG2 [4], the selectivity ratio amounted to 8.13.

`COC(=O)c1ccc(Nc2nc(-c3ccccc3)nc3ccccc23)cc1`: at ABCC1, the inhibition at 10 µM is > 25%. For the same compound, the IC50 in series [1] is 944 nM.

In the case of `CC(=O)Nc1cccc(Nc2nc(-c3ccccc3)nc3ccccc23)c1`, the IC50 in series [5] was 224 nM; in series [1], 278 nM. In addition, the GI50 at 72 h came to 12900 nM in series [2] and 30900 nM in series [3]. The selectivity ratio in the series with ABCG2 [4] was determined as 46.4.

On to `Oc1ccc(Nc2nc(-c3ccccc3)nc3ccccc23)cc1`, for which the IC50 in series [5] turned out to be 304 nM; in series [1] it was 204 nM. Besides, the GI50 at 72 h was found to be 12200 nM in series [2] and 26900 nM in series [3]. Moreover, the selectivity ratio in the series on ABCG2 [4] is 59.8.

On to `Cc1cccc(Nc2nc(-c3ccccc3)nc3ccccc23)c1`, for which the values for the IC50 in series [1] and in series [6] were 1150 nM and 3000 nM, respectively. For the same compound, at ABCB1, the inhibition at 10 µM is > 25%. Also, the GI50 at 72 h in [2] stood at 12800 nM; in series [3], 24000 nM. Also, in the series on ABCG2 [4], the selectivity ratio worked out at 11.1.

`Cc1ccc(Nc2nc(-c3ccccc3)nc3ccccc23)cc1`: in [1], the IC50 turned out to be 1480 nM.

With `O=C(O)c1ccc(Nc2nc(-c3ccccc3)nc3ccccc23)cc1`, on ABCC1, the inhibition at 10 µM is > 25%. The compound further came in with an IC50 in series [1] of 6380 nM.

With `COc1ccc(Nc2nc(-c3ccccc3)nc3ccccc23)cc1OC`, the IC50 in series [1] is 152 nM; in series [6], 1860 nM. Moreover, the inhibition at 10 µM at ABCB1 was > 25%. For the same compound, the GI50 at 72 h worked out at 22500 nM in [2] and 17000 nM in [3]. In addition, the selectivity ratio with ABCG2 [4] was found to be 148.

As for `O=[N+]([O-])c1cc(Nc2nc(-c3ccccc3)nc3ccccc23)ccc1O`, the results for the IC50 in [5] and in series [1] were 113 nM and 80 nM, respectively. Also, the results for the GI50 at 72 h in series [2] and in [3] were 52400 nM and 152000 nM, respectively. The selectivity ratio in the series on ABCG2 [4] amounted to 655; in the series with ABCG2 [7] it was 13.

With `Fc1cccc(Nc2nc(-c3ccccc3)nc3ccccc23)c1`, the IC50 worked out at 405 nM in series [5] and 355 nM in series [1]. Moreover, the GI50 at 72 h was determined as 17200 nM in series [2] and 27500 nM in series [3]. In addition, the selectivity ratio in the series on ABCG2 [4] was determined as 48.5.

Consider `N#Cc1ccc(Nc2nc(-c3ccccc3)nc3ccccc23)cc1`, for which the IC50 came to 84.5 nM in series [5] and 69.9 nM in series [1]. The values for the GI50 at 72 h in series [2] and in series [3] were 7960 nM and 16600 nM, respectively. The selectivity ratio with ABCG2 [4] is 113.

With `O=C(Nc1ccccc1C(=O)Nc1ccc(CCN2CCc3ccccc3C2)cc1)c1cnc2ccccc2c1`, the IC50 in [5] came to 741 nM; in series [1], 704 nM.

Consider `CC(=O)Nc1cccc(Nc2cc(-c3ccccc3)nc3ccccc23)c1`, for which the inhibition at 10 µM at ABCC1 and at ABCB1 was > 25% throughout. Moreover, the IC50 in [1] is 1630 nM; in series [6], 660 nM.

As for `Ic1cccc(Nc2nc(-c3ccccc3)nc3ccccc23)c1`, the IC50 in series [1] stood at 791 nM. The figures for the GI50 at 72 h in series [2] and in [3] were 4750 nM and 16600 nM, respectively.

Compound `Fc1cccc(Nc2cc(-c3ccccc3)nc3ccccc23)c1` registered an IC50 in series [1] of 2130 nM.

For the compound `COc1ccc(Nc2nc(-c3ccccc3)nc3ccccc23)cc1F`, the figures for the IC50 in series [5] and in series [1] were 689 nM and 872 nM, respectively.

Regarding `CSc1cccc(Nc2nc(-c3ccccc3)nc3ccccc23)c1`, the inhibition at 10 µM on ABCC1 was > 25%. The same compound yielded an IC50 in series [1] of 1190 nM.

For the compound `C#Cc1cccc(Nc2nc(-c3ccccc3)nc3ccccc23)c1`, the IC50 in [5] came out at 513 nM; in [1], 672 nM.

Consider `COc1cccc(Nc2cc(-c3ccccc3)nc3ccccc23)c1`, for which the IC50 in series [1] is 951 nM; in series [6] it was 2780 nM. In addition, the inhibition at 10 µM on ABCB1 was > 25%.

In turn, `Ic1ccc(Nc2nc(-c3ccccc3)nc3ccccc23)cc1` had an IC50 in series [1] of 612 nM. Also, the GI50 at 72 h in series [2] stood at 9250 nM; in [3] it was 8850 nM. Besides, in the series with ABCG2 [4], the selectivity ratio is 15.1.

In [1], `CC(C)(C)c1cccc(Nc2nc(-c3ccccc3)nc3ccccc23)c1` showed an IC50 of 1070 nM.

Turning to `CSc1cccc(Nc2cc(-c3ccccc3)nc3ccccc23)c1`, the inhibition at 10 µM at ABCC1 and at ABCB1 was > 25% each time. The figures for the IC50 in series [1] and in series [6] were 1900 nM and 1420 nM, respectively.

Take `CC(C)(C)OC(=O)c1ccc(Nc2nc(-c3ccccc3)nc3ccccc23)cc1`: the IC50 in [1] turned out to be 5650 nM.

For `Cc1cc(Nc2nc(-c3ccccc3)nc3ccccc23)ccc1I`, the IC50 in series [1] was determined as 1460 nM.

`O=S(=O)(F)c1ccc(Nc2nc(-c3ccccc3)nc3ccccc23)cc1` came in with an IC50 in series [1] of 556 nM.

As for `N#Cc1ccc(Nc2cc(-c3ccccc3)nc3ccccc23)cc1`, the IC50 in series [1] was 846 nM; in series [6], 4740 nM. Moreover, the inhibition at 10 µM at ABCB1 was > 25%.

`COc1cc(Nc2nc(-c3ccccc3)nc3ccccc23)ccc1Br`: the IC50 in series [5] turned out to be 202 nM; in series [1], 289 nM.

Consider `Fc1ccc(Nc2nc(-c3ccccc3)nc3ccccc23)cc1`, for which, in series [1], the IC50 was 1060 nM. The GI50 at 72 h in series [2] came out at 29000 nM; in series [3] it was 25600 nM. The selectivity ratio in the series with ABCG2 [4] stood at 27.4.

The compound `CC(C)(C)c1ccc(Nc2nc(-c3ccccc3)nc3ccccc23)cc1` displayed an IC50 in [1] of 1060 nM.

As to `COc1ccc2c3c([nH]c2c1)[C@H](CC(C)C)N1C(=O)[C@H](CCC(=O)OC(C)(C)C)NC(=O)[C@@H]1C3`, the figures for the 50% growth inhibitory concentration (GI50) at 72 h in [2] and in series [3] were 11100 nM and 10900 nM, respectively.

In general, IC50 refers to the midpoint of a concentration-inhibition curve. One may read the GI50 as the concentration giving 50% growth inhibition. By inhibition is commonly meant the drop in the measured response relative to a control, in per cent.

(Values after ChEMBL document CHEMBL4425096, “Synthesis and Biological Evaluation of 4-Anilino-quinazolines and -quinolines as Inhibitors of Breast Cancer Resistance Protein (ABCG2)” (J Med Chem, 2016).)
